ChEMBL document CHEMBL1127668, “Antagonist, partial agonist, and full agonist imidazo[1,5-a]quinoxaline amides and carbamates acting through the GABAA/benzodiazepine receptor” (J Med Chem, 1994)
Values joined by “and” are separate entries in the source; they are usually repeats but may differ in a detail not shown here. Identical values can stand only once.

Experiments:
Rattus norvegicus [1] = species: Rattus norvegicus; assay: Chloride ion influx in rat cerebrocortical membranes; type: functional
Rattus norvegicus [2] = assay: The compound was tested for antagonistic activity against metrazole induced convulsions in rats after ip administration; type: functional
[3] = target: T1, GABA-A receptor; anion channel (Rattus norvegicus) (UniProt O09028+P15431+P18506+P18508+P19969+P20236+P23574+P23576+P28471+P28473+P30191+P62813+P63079+P63138+Q91ZM7+Q9ES14); assay: Shift in the affinity of [35S]TBPS for the chloride channel of GABAA receptor complex in the presence and absence of compound; type: protein-complex assay
[4] = target: GABA-A receptor; anion channel; assay: Displacement of [3H]- flunitrazepam from rat GABA-A benzodiazepine receptor; type: protein-complex assay
[5] = Displacement of [3H]-Ro- 15-4513 from alpha-1-beta-2-gamma-2 GABA-A receptor subunits expressed in Sf9 cell membranes; set-up: species or system Rattus norvegicus
[6] = target: T1, GABA-A receptor; anion channel (Rattus norvegicus); assay: Inhibition of [35S]TBPS binding to GABA-A receptor complex; type: protein-complex assay
[7] = Displacement of [3H]flunitrazepam from alpha-1-beta-2-gamma-2 GABA-A receptor subunits expressed in Sf9 cell membranes; set-up: species or system Rattus norvegicus
Method in brief: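 Sf-9 membranes from cells infected with baculovirus carrying α1, β2 and γ2 cDNAs, harvested 60 h postinfection. Assay in normal saline with 6 nM [3H]flunitrazepam, 50 µg membrane protein and six test concentrations; 60 min at 4 °C; glass-fiber filtration, four cold washes, scintillation counting.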

[8] = target: GABA A receptor alpha-6/beta-2/gamma-2 (Homo sapiens, UniProt P18507+P47870+Q16445); assay: Displacement of [3H]-Ro- 15-4513 from alpha-6-beta-2-gamma-2 GABA-A receptor subunits expressed in Sf9 cell membranes
Method in brief: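 Sf-9 cells infected with baculovirus carrying α6, β2 and γ2 cDNAs, harvested 60 h postinfection; membranes stored at -80 °C in 300 mM sucrose, 5 mM Tris/HCl pH 7.5, 20% glycerol. 50 µg membrane protein with 6 nM [3H]Ro 15-4513 and six test concentrations in normal saline, 60 min at 4 °C; filtered, washed, scintillation counted.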

Rattus norvegicus [9] = assay: The compound was tested for antagonistic activity against metrazole induced convulsions in rats, after ip administration; type: functional

Sequence of GABA A receptor alpha-6/beta-2/gamma-2 (P47870 whole entry): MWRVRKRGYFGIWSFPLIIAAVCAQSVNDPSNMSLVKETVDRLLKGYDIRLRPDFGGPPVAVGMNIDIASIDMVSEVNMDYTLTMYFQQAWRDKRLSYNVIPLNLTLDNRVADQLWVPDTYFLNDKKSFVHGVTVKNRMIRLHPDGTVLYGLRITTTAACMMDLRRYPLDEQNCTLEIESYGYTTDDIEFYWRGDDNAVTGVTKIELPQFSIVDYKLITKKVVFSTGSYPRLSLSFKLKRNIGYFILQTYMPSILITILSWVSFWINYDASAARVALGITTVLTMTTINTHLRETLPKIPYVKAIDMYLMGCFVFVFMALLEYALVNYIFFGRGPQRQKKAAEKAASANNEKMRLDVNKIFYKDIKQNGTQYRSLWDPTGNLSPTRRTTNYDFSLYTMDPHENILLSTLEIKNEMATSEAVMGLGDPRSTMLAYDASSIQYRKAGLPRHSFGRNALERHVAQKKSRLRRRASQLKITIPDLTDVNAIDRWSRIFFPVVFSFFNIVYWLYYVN
Sequence of GABA A receptor alpha-6/beta-2/gamma-2 (P18507 whole entry): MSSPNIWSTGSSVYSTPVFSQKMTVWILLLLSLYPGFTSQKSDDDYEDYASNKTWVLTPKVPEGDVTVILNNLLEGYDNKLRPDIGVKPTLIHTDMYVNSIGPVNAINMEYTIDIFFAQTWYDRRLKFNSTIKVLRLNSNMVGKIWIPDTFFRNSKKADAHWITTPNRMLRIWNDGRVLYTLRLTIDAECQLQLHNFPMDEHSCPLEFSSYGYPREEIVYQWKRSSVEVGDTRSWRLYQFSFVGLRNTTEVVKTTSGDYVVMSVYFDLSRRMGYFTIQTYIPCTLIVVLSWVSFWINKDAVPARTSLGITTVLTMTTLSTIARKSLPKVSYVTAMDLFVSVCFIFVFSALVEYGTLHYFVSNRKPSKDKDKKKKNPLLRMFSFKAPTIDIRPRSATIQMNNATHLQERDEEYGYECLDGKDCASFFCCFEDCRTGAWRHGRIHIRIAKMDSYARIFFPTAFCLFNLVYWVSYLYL
Sequence of GABA A receptor alpha-6/beta-2/gamma-2 (Q16445 whole entry): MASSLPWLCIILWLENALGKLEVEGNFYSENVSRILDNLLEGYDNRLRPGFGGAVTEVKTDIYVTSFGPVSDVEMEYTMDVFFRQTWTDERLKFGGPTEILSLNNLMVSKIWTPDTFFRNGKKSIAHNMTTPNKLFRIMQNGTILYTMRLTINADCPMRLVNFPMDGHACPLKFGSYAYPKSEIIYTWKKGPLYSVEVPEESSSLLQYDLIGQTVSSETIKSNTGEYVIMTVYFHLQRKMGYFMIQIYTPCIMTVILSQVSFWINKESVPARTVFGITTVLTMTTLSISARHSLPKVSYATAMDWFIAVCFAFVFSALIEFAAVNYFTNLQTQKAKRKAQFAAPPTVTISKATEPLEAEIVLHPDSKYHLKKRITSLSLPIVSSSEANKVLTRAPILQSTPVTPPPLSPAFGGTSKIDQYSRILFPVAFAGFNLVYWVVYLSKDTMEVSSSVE

Row | Compound | Chlorine uptake (Rattus norvegicus [1]) | ED50 (Rattus norvegicus [2]) | TBPS shift [3] | Ki [4] | Ki [5] | TBPS shift [6] | Ki [7] | Ki [8] | ED50 (Rattus norvegicus [9])
1 | CC(=O)N1Cc2c(-c3nc(C4CC4)no3)ncn2-c2ccccc21 | 0.6 | 42 mg/kg | 0.7 | 6.6 nM |  |  |  |  | 
2 | CC(C)(C)OC(=O)c1ncn2c1C1CCC(=O)N1c1ccccc1-2 (stereo not given) |  | > 50 mg/kg |  | 0.76 nM | 13.2 nM | 0.06 | 0.4 nM |  | 
3 | O=C(c1ccccc1)N1Cc2c(-c3noc(C4CC4)n3)ncn2-c2ccccc21 |  |  | 0.5 | 4.3 nM | 1140 nM |  | 0.3 nM |  | 
4 | CC(=O)N1Cc2c(C(=O)OC(C)(C)C)ncn2-c2ccccc21 | 0 |  | -0.06 |  |  |  |  |  | 
5 | O=C(c1ccccc1)N1Cc2c(-c3noc(C4CC4)n3)ncn2-c2ccc(F)cc21 | 0.67 |  | 0.98 | 0.58 nM | > 10000 nM |  | 0.4 nM |  | 
6 | CC(=O)N1c2ccccc2-n2cnc(-c3noc(C4CC4)n3)c2C1(C)C |  | 30 mg/kg | 0.7 | 4.8 nM |  |  |  |  | 
7 | CC(=O)N1Cc2c(-c3noc(C4CC4)n3)ncn2-c2ccccc21 |  | 35 mg/kg | 0.9 | 1.5 nM | 124 nM |  | 2.7 nM |  | 
8 | COC(=O)N1c2ccccc2-n2cnc(-c3noc(C4CC4)n3)c2C1(C)C | 1.18 and 0.4 | > 50 mg/kg | 1.04 and 0.8 | 6.8 nM |  |  |  |  | 
9 | CC(C)(C)OC(=O)c1ncn2c1CN(C(=O)OC(C)(C)C)c1ccccc1-2 | 0.14 |  | 0.45 | 5.1 nM |  |  |  |  | 
10 | CCOC(=O)c1ncn2c1CN(C)C(=O)c1cc(N=[N+]=[N-])ccc1-2 [Ro-154513] |  |  |  |  |  |  | 15 nM | 5.4 nM | 
11 | O=C(c1ccccc1)N1Cc2c(-c3noc(C4CC4)n3)ncn2-c2cccc(F)c21 | 0.9 |  | 0.87 | 0.77 nM | 681 nM |  | 0.3 nM |  | 25 mg/kg
12 | CC(C)(C)OC(=O)c1ncn2c1CN(C(=O)c1ccccc1Cl)c1ccccc1-2 | -0.15 | > 50 mg/kg | 0.2 | 4 nM |  |  |  |  | 
13 | Cc1ccc(-c2nc3ccc(C)cn3c2CC(=O)N(C)C)cc1 [ZOLPIDEM] |  | 4.4 mg/kg |  |  |  |  |  |  | 
14 | O=C1CC[C@H]2c3c(-c4noc(C5CC5)n4)ncn3-c3ccccc3N12 |  | 1.1 mg/kg | 1.05 | 0.62 nM |  |  |  |  | 
15 | O=C1OCC2c3c(-c4noc(C5CC5)n4)ncn3-c3ccccc3N12 (stereo not given) | 0.5 |  | 0.96 | 2.4 nM |  |  |  |  | 
16 | O=C1CCC2c3c(-c4noc(C5CC5)n4)ncn3-c3ccccc3N12 (stereo not given) | 0.29 |  | 1.15 | 0.87 nM |  |  |  |  | 
17 | CC(C)(C)OC(=O)N1Cc2c(-c3noc(C4CC4)n3)ncn2-c2ccccc21 |  | 0.06 mg/kg | 2.9 | 1.9 nM |  |  |  |  | 
18 | CC(=O)N1Cc2c(-c3noc(C4CC4)n3)ncn2-c2cccc(F)c21 |  |  |  |  | 107 nM |  | 0.8 nM |  | 
19 | CN1C(=O)CN=C(c2ccccc2)c2cc(Cl)ccc21 [DIAZEPAM] | 1 |  |  |  |  |  |  | > 7000 nM | 0.5 mg/kg
20 | CC(=O)N1Cc2c(-c3noc(C4CC4)n3)ncn2-c2ccc(F)cc21 |  |  | 1.11 | 0.69 nM | 81 nM |  | 0.6 nM |  | 
21 | O=C1CC[C@@H]2c3c(-c4noc(C5CC5)n4)ncn3-c3ccccc3N12 |  | 1.9 mg/kg | 0.9 | 0.65 nM |  |  |  |  | 
22 | CC(C)OC(=O)N1c2ccccc2-n2cnc(-c3noc(C4CC4)n3)c2C1(C)C | 0.7 | 3.7 mg/kg | 1.2 | 6.7 nM |  |  |  |  | 
23 | O=C(c1ccccc1Cl)N1Cc2c(-c3noc(C4CC4)n3)ncn2-c2ccccc21 | 0.28 | > 50 mg/kg | 0 | 1.4 nM |  |  |  |  | 
